An excerpt weighted towards active compounds, which were near 4.1% of everything screened.
MPTP inh = inhibitors of mitochondrial permeability transition pore; isolated mouse mitochondria, Ca2+ swelling absorbance, 30 min; inhibition, % at 10 µM; 360,000 compounds, 1.4% hits; AID 602449;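 active = inhibition of 50% or more, scaled per plate between neutral and stimulator controls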;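 note: 0% = DMSO wells given calcium and 100% = 1 mM EGTA wells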
SMARCA2 act = activators of SMARCA2 function; 370,000 compounds, 1% hits; activation, % at 9.1 µM; MG213 cells, MMTV-luciferase reporter, dexamethasone, overnight; in the data active = activation above about 7.8%;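 note: 0% = vehicle wells and 100% = reference activator wells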
MC4R ag barr = human MC4R agonism via beta-arrestin. AID 540308. 360,000 compounds, 0.98% hits. P32245. U2OS MC4R beta-arrestin complementation, luminescence; percent of melanotan II response, DMSO zero. activation, % at 8.9 µM;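 active = activation above a per-plate cutoff, the mean activation of sample wells on that plate plus 3 SD, cut at about 8% in these data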
MC4R antag cAMP = blocks human MC4R cAMP signaling. MC4R-expressing cells, MTII-stimulated cAMP, LANCE TR-FRET. inhibition, % at 6.5 µM. 360,000 compounds, 0.48% hits. P32245;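 active = inhibition above its plate's cutoff, the mean of tested wells on that plate plus 3 SD, cut at about 29% in these data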;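 note: 0% = Melanotan II alone and 100% = Melanotan II plus saturating MCL0020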
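Assay system: human MC4R-expressing U2OS cells; reagent: Melanotan II stimulation of cells; dosing: 6.5 µM single dose; timing: compound 30 min, challenge 1 h, detection 1 h; signal: TR-FRET cAMP assay; replicates: one well per compound, no replicates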
ATG4B inhibitor = ATG4B (human) cysteine protease inhibition | inhibition, % at 8.33 µM | ATG4B cleavage of LC3-PLA2, NBD-HPC fluorescence, 1 h | Q9Y4P1 | 340,000 compounds, 0.51% hits; in the data active = inhibition above about 40%
Target sequence (Q9Y4P1 whole entry, looked up): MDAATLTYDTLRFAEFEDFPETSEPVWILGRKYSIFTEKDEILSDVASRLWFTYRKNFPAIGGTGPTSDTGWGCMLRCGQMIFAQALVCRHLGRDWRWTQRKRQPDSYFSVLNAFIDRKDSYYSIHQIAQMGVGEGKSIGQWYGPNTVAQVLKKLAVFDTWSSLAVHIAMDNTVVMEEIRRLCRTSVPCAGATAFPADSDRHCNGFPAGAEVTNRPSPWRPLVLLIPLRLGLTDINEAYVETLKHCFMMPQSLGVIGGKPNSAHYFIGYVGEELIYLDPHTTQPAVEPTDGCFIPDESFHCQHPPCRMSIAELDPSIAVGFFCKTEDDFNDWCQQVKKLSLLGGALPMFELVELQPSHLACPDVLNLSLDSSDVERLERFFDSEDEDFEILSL
Rh123 counter = Rhodamine 123 counter-screen of mitochondrial pore hits. shares compounds with MPTP inh. isolated mitochondria, membrane potential, Rhodamine 123 fluorescence. inhibition, % at 10 µM. 5,000 compounds, 78% hits; in the data active = inhibition above about 22%;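 note: 0% = DMSO vehicle and 100% = positive control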
MPTP swell DR = dose response confirmation of mitochondrial permeability transition pore inhibitors; AID 651561; shares compounds with MPTP inh; isolated mitochondria swelling, absorbance; IC50, µM; 780 compounds, 58% hits; in the data active = IC50 below about 20 µM
MPTP counter DR = counter-screen for mitochondrial permeability transition pore inhibitors, dose response. isolated mitochondria counterscreen, fluorescence read-out. shares compounds with MPTP inh. 780 compounds, 49% hits. IC50, µM; in the data active = IC50 below about 80 µM
Active calls of the source: *; i = inactive; / = no result shown; ! = not active in a repeat.

SMILES | MPTP inh | SMARCA2 act | MC4R ag barr | MC4R antag cAMP | ATG4B inhibitor | Rh123 counter | others
CC(C)n1cnc2c(NCc3ccc(S(N)(=O)=O)cc3)nc(NCc3ccc(S(N)(=O)=O)cc3)nc21 | 0 | 0 | -1 | 6 | -9 | /
O=C(NCc1cccnc1)c1ccc(-c2ccc(F)c(F)c2)c2ccoc12 | 92* | -7 | 0 | 12 | / | 84*
Cc1ccccc1CSCCNC(=S)Nc1ccccc1 | 57* | 2 | 3 | 1 | 13 | 78*
COC(=O)C[C@H]1CC[C@H]2[C@H](COc3ccc(NS(=O)(=O)c4cccc(F)c4)cc3C(=O)N2C)O1 | / | -4 | / | / | / | /
O=S1(=O)c2c(cccc2N2CCC[C@H]2CO)OCCCN1C1CC1 | / | -2 | / | / | / | /
COCCCNCCCCOc1ccc(OCc2ccccc2)cc1 | 3 | 4 | -1 | 1 | -1 | /
CSc1ccccc1NC(=S)Nc1cccc(C(F)(F)F)c1 | 94* | -2 | -2 | -3 | -5 | 92*
O=C(NC1CCCCCC1)C(=S)NCCc1ccccc1 | 0 | -3 | -2 | 9 | 2 | /
N#CC(C#N)=C(Nc1ccc(F)cc1)SCc1cccc(Br)c1 | 91* | -10 | 1 | 4 | 24 | 89*
COC1=CC(C)C2CC3OC(O)CC4C(C)=C(OC)C(=O)C(C2(C)C1=O)C34C (centres undefined) | -2 | 1 | 0 | -1 | / | /
O=C1c2c(O)ccc(O)c2C(=O)c2c(NCCNCCO)ccc(NCCNCCO)c21 | 106*! | -9 | -3 | -34 | 10 | -45
Cc1ccc(/C=C2\SC(=S)N(CCC(=O)NNC(=O)c3cccnc3)C2=O)cc1 | 65* | 1 | 0 | 15 | 7 | 59*
CCN(CC)S(=O)(=O)c1ccc(C(=O)OCC(=O)c2ccc3c(c2)NC(=O)CO3)cc1 | 2 | -3 | 1 | 9 | -7 | /
O=C(CCN1C(=O)/C(=C/c2ccc(F)cc2)SC1=S)NCCCn1ccnc1 | 2 | -3 | -1 | -10 | 1 | /
CCN(CC)S(=O)(=O)c1cc(C(=O)OCC(=O)c2ccc3c(c2)NC(=O)CO3)ccc1Cl | 85* | -3 | -2 | 4 | -18 | 59*
Cc1ccc(CC(=O)Nc2ccncc2)cc1 | 84* | -4 | -1 | 5 | -12 | 36*
O=C(CSc1nnc(SCc2ccccc2)s1)N/N=C/c1c[nH]c2ccccc12 | 0 | -3 | 1 | 10 | -3 | /
Cc1cn2c(=O)c3ncn(C4OC(CO)C(O)C4O)c3n(C)c2n1 (centres undefined) | / | 0 | / | / | / | /
CC(=O)c1ccc(NC(=S)NCc2ccc(Cl)cc2Cl)cc1 | 95* | -4 | 0 | -3 | 11 | 94*
COc1ccc(C(=O)Nc2nc3ccc(OC)cc3s2)cc1 | 0 | 4 | 2 | -4 | -12 | /
Cn1nnnc1SC(C(=O)Nc1ccc(F)cc1)c1ccccc1 (centres undefined) | -1 | -1 | -1 | 7 | -7 | /
O=C(/C=C(\Nc1cc(Cl)c(F)c(Cl)c1)c1ccccc1)c1ccccc1 | / | -4 | / | / | / | /
CC(c1ccc(NC(=O)OC(C)(C)C)cc1)c1cn(C)c2ccccc12 (centres undefined) | / | 6 | / | / | / | /
Cc1cc(C(=O)NC2CCCc3c2cnn3-c2ccc(C)c(C)c2)n(C)n1 (centres undefined) | 93* | -5 | 0 | 17 | 2 | 87*
CCOC(=O)C1CCCN(S(=O)(=O)c2ccc(S(=O)(=O)N3CCCC3)cc2)C1 (centres undefined) | 62* | -2 | -1 | 4 | 11 | 74*
SMILES | MPTP inh | SMARCA2 act | MC4R ag barr | MC4R antag cAMP | ATG4B inhibitor | Rh123 counter | others
Cc1ccc(Nc2nc(N)nc(CN3CCN(Cc4ccc5c(c4)OCO5)CC3)n2)cc1Cl | -6 | -5 | 5 | 10 | 0 | /
Nc1ccc(F)c(CN2CCN(c3ncc(Cc4ccccc4)cn3)CC2)c1 | / | -3 | / | / | / | /
CCn1c(SCC(=O)Nc2cc(C)on2)nc2c1c(=O)n(C)c(=O)n2C | -1 | -1 | 0 | -4 | -6 | /
O=C(CSc1nc2ccccc2s1)NNC(=S)Nc1ccccc1 | 3 | 2 | -3 | -3 | 3 | /
Cc1nc2ccc(NS(=O)(=O)c3ccc4c(c3)OCCO4)cc2s1 | 96* | -3 | 2 | 0 | -7 | 97*
O=C(CSc1ccc2ccccc2c1)Nc1ccncc1 | 84* | -7 | -2 | 11 | -12 | 86*
O=C(NCc1ccccn1)Nc1ccc(Cl)c(Cl)c1 | 51* | 5 | -2 | 0 | 5 | 85*
CC(C)(C)n1nc(C2CC2)c(Br)c1NC(=O)c1ccccc1Cl | / | -4 | / | / | / | /
C#CCOCCOCCOCCNc1nc(N2CCN(C(=O)[C@H](CCCN=C(N)N)n3cc(C(N)[C@H](C)CC)nn3)CC2)nc(N2CCN(C(=O)[C@H](CCCN=C(N)N)n3cc(C(N)[C@@H](C)CC)nn3)CC2)n1 (some centres undefined) | -4 | / | -1 | 3 | -9 | /
CN(C(=O)CNC(=O)c1ccccc1OCC(=O)Nc1ccc(Br)cc1)c1ccccc1 | / | 0 | / | / | / | /
CC1CC1C(=O)N1CCN(S(=O)(=O)c2cc(C(F)(F)F)cc(C(F)(F)F)c2)CC1 (centres undefined) | 101* | -4 | -1 | 6 | 2 | 102*
Cc1cc(OCC(=O)Nc2ccncc2)cc(C)c1Br | 91* | -9 | 3 | -4 | 3 | 97*
O=C(/C=C/c1c(Cl)cccc1Cl)Nc1ccncc1 | 62* | 0 | 1 | 1 | -15 | 57*
O=C(Nc1ccc(C(F)(F)F)cc1)C1CCN(S(=O)(=O)c2ccc(N3CCCC3=O)cc2)CC1 | 92* | 2 | -2 | 9 | -5 | 88*
COc1cc(/C=C2\SC(=Nc3ccccc3)NC2=O)cc(Cl)c1O | 2 | 4 | 4 | 16 | -7 | /
CCc1cc2c3c(c1)C(C)CC(C)(C)N3C(=O)/C2=C1\SC(=O)NC1=O (centres undefined) | 55* | -2 | 0 | 2 | 19 | 47*
Cc1ccccc1CNC(=O)C1C2C=CC3(CN(Cc4ccccc4)C(=O)C13)O2 (centres undefined) | / | -6 | / | / | / | /
COc1ccc(NS(=O)(=O)c2cccc(NC(=O)c3ccc(S(=O)(=O)N4CCCCCC4)cc3)c2)cc1 | 84* | / | -2 | 7 | -10 | 86*
CN(Cc1ccc(F)cc1)S(=O)(=O)c1nnc(NC(=O)c2ccccc2)s1 | 51* | -2 | -1 | 1 | 3 | 86*
CCN(CC)C(=O)CC[C@H]1CC[C@]2(CCCN(C(=O)c3ccc4ccccc4n3)C2)O1 | / | -4 | / | / | / | /
